Laboratory results reported in article PMC5890913 (Cancer research, 2017).

Tests used:
AR = settings: no reference given; cited from earlier work
[1] = tested on: PSA and FKBP5 gene expression in LNCaP cells; test: AR-target gene expression; type: cell-based; settings: 0.1 nM R1881, 24 hours
LNCaP cells = test: LNCaP cell proliferation; type: cell-based; settings: 0.1 nM R1881, 6 days
panel of kinases = test: Cross-reactivity with a panel of kinases; type: biochemical
[2] = tested on: AR recruitment to PSA enhancer ARE; test: ChIP: AR recruitment to the PSA enhancer ARE in LNCaP cells; type: cell-based; settings: 10 μM pre-treatment 30 minutes, 0.1 nM R1881 2 hours
[3] = tested on: Pr-3001 patient-derived xenograft; test: Patient-derived xenograft Pr-3001 in castrated NSG mice; type: in vivo; settings: over the course of 14 days
Summary of the method: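 The CRPC patient specimen was collected in RPMI with penicillin/streptomycin and fungizone, minced, digested with collagenase for 2 hours and washed in serum-free medium. It was implanted subcutaneously as 1 mm³ fragments in castrated NSG mice, n=8–10 per group. At 100–200 mm³, mice were randomized to vehicle or test compound, and tumor volume was measured thrice weekly.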

[4] = tested on: FKBP5 expression in 22RV1 cells; test: AR-V7-dependent FKBP5 expression in 22RV1 cells; type: cell-based; settings: 22RV1, charcoal stripped serum, 48 hours
[5] = tested on: NDRG1 and MT2A pre-mRNAs in LNCaP cells; test: Early induction of NDRG1 and MT2A pre-mRNAs in LNCaP cells; type: cell-based; settings: 10 μM, 0.1 nM R1881
AR-FL in AD1 cells = test: AR full length protein level by Western blot in AD1 cells; type: cell-based; settings: 24 hours
Summary of the method: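 AD1 cells expressing full-length AR were kept for 2 days in medium containing charcoal-stripped serum, then treated for 24 hours. Protein was extracted and Western blotted for AR using the N-terminal AR-N20 antibody, with actin as the loading control.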

PR in T47D cells = molecular target: T1, PR in T47D cells (Homo sapiens, UniProt P06401); test: PR protein level by Western blot in T47D cells; type: cell-based
T1 sequence (P06401 1-933): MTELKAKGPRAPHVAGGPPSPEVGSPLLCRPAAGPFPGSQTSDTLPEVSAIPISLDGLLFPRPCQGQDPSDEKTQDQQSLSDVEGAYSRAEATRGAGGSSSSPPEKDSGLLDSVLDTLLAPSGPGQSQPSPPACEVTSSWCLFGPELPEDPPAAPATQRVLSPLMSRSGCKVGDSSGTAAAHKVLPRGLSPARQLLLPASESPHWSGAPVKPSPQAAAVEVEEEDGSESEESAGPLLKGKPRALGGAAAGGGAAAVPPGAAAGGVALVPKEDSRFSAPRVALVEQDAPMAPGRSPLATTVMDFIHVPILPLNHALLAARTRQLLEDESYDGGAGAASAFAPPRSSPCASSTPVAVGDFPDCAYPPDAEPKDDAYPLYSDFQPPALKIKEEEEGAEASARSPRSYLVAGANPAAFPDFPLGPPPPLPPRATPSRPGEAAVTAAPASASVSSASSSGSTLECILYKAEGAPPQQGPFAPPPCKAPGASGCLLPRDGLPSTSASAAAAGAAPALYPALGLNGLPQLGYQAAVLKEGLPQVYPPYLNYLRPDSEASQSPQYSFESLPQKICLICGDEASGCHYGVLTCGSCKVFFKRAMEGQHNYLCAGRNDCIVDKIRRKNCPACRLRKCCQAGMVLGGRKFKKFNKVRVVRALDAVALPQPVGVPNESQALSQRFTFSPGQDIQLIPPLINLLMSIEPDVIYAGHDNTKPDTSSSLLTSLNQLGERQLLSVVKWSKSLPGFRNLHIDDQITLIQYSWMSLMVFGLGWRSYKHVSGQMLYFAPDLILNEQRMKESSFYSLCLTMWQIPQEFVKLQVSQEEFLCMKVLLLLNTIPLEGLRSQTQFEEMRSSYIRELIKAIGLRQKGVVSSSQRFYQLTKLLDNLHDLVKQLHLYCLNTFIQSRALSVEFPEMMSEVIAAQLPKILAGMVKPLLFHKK
Summary of the method: (§1)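 T47D breast cancer cells were plated in growth medium and treated with a range of test compound doses. PR, ER and actin levels were read by Western blot, with actin as the loading control.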

ER in T47D cells = ER in T47D cells (Homo sapiens, UniProt P03372); test: ER protein level by Western blot in T47D cells; type: cell-based
Summary of the method: as §1

[6] = tested on: F876L-AR in LNCaP-EnzR cells; test: PSA expression in enzalutamide-resistant LNCaP-EnzR cells; type: cell-based; settings: F876L mutant, 0.1 nM R1881
22RV1 xenograft = 22RV1 xenograft in castrated NSG mice; type: in vivo
[7] = molecular target: T2, glucocorticoid receptor (GR) in PC-3 cells (Homo sapiens, UniProt P04150); test: GR protein level in transiently transfected PC-3 cells; type: cell-based; settings: transient transfection
T2 sequence (P04150 1-777): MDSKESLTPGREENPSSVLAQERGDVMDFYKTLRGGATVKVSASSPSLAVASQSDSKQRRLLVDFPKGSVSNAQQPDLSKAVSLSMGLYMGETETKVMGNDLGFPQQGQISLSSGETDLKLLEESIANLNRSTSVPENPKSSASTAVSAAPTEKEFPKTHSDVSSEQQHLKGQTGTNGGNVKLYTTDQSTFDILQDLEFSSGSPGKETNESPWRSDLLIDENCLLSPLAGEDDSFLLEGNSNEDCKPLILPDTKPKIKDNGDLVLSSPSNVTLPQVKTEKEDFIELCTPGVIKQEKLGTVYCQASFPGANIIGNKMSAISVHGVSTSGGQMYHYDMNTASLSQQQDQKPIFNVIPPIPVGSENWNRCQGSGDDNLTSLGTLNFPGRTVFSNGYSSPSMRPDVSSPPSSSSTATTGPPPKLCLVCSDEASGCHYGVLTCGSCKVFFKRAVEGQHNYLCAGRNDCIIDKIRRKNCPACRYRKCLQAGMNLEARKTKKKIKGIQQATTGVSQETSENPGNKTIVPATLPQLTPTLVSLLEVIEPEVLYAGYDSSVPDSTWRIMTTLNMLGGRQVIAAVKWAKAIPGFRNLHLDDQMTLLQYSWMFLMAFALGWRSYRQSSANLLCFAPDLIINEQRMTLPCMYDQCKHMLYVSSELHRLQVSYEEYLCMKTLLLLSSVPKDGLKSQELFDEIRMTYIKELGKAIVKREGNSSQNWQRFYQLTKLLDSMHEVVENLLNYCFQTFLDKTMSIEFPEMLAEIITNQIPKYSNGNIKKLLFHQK

[8] = molecular target: T3, progesterone receptor (PR) (Homo sapiens, UniProt P06401); test: PR transactivation in HEK-293 cells; type: cell-based; settings: HEK-293, progesterone
T3 sequence (P06401 1-933): T1 sequence (P06401 1-933)

Sequence of ER in T47D cells (P03372 whole entry): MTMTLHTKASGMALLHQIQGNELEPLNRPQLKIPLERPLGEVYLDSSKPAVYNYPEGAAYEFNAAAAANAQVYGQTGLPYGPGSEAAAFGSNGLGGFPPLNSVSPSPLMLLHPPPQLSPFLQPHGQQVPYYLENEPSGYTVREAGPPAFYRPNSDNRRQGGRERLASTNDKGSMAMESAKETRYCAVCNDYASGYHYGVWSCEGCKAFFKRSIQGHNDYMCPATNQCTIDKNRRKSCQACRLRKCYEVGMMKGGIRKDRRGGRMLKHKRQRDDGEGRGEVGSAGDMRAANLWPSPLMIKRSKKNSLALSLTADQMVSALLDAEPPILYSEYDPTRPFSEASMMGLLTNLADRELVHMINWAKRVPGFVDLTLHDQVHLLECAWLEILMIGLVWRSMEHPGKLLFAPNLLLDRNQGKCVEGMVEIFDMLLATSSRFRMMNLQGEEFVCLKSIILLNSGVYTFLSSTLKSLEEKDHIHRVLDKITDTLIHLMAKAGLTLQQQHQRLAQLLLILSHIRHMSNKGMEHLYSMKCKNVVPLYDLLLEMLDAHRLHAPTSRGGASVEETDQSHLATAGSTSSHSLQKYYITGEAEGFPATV

For `COc1ccc(/C=C/C(=O)/C=C(O)/C=C/c2ccc(OC)c(OC)c2)cc1OC` [ASC-J9], the “concentrations inducing AR degradation” value (AR) is given as “greater than 10 μM”.
For `C[C@@](O)(Cn1ccc2cc(F)ccc21)C(=O)Nc1ccc(C#N)c(C(F)(F)F)c1` [(R)-UT-155], the “inhibition of R1881-induced FKBP5 expression” value [1] was “at concentrations comparable to that observed with UT-155” and the “inhibition of LNCaP proliferation” value (LNCaP cells) was “inhibited the proliferation of LNCaP cells”.
For `C[C@](O)(Cn1ccc2cc(F)ccc21)C(=O)Nc1ccc(C#N)c(C(F)(F)F)c1` [UT-155], the “inhibition of kinase activity” value (panel of kinases) was “no significant inhibition”, the “inhibition of AR recruitment to the ARE on the PSA enhancer” value [2] was “failed to inhibit” and the “inhibition of Pr-3001 growth” value [3] was 40–60%. The “inhibition of AR-V7-dependent FKBP5 expression” value [4] was “inhibited”, the “inhibition of R1881-dependent increase in NDRG1 and MT2A pre-mRNAs at 1 and 2 hours” value [5] was “failed to inhibit” and the “effect on AR expression in AD1 cells” value (AR-FL in AD1 cells) was “reduces AR expression”. The “effect on PR protein levels” value (PR in T47D cells) was “no effect”, the “effect on ER protein levels” value (ER in T47D cells) was “no effect” and the “inhibition of PSA expression in LNCaP-EnzR” value [6] was “inhibited the expression of PSA”. For the same compound, the “inhibition of 22RV1 xenograft growth” value (22RV1 xenograft; 100 mg/kg/day s.c.) was 53%, the “effect on GR protein levels” value [7] was “no effect on GR” and the “inhibition of PR transactivation” value [8] was “at concentration comparable to that of the AR”.
For `CNC(=O)c1ccc(N2C(=S)N(c3ccc(C#N)c(C(F)(F)F)c3)C(=O)C2(C)C)cc1F` [enzalutamide, reference compound], the “inhibition of AR recruitment to the ARE on the PSA enhancer” value [2] was “inhibited” and the “effect on growth of 22RV1 tumors” value (22RV1 xenograft; 30 mg/kg/day s.c.) was “no effect”.
